Reference: ChEMBL document CHEMBL1130239, “Synthesis and evaluation of (S)-4-(3-(2'-[11C]isopropylamino)-2-hydroxypropoxy) -2H-benzimidazol -2-one ((S)-[11C]CGP 12388) and (S)-4-(3-((1'-[18F]-fluoroisopropyl)amino)-2-hydroxypropoxy) -2H- benzimidazol-2-one ((S)-[18F]fluoro-CGP 12388) for visualization of beta-adrenoceptors with positron …” (J Med Chem, 1997)

Key:
Rattus norvegicus [1] = species on record: Rattus norvegicus; assay: Biodistribution of [18]Fluoro-CGP 12388 (60 minutes post injection) in red blood cells of male wistar rats; assay type: ADME, organism-based; details: in vivo, 1 h
Procedure, shortened: (§1)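 Male Wistar rats (200 ± 20 g) under ip pentobarbital (60 mg/kg). Saline given iv <1 min before tracer (controls, n = 4). Tracer (2 MBq, 30 pmol) injected iv in 0.3 mL. Rats killed by heart extirpation at 60 min and tissues dissected; plasma taken by centrifugation (3 min, 1000g). Uptake given as DAR, (cpm/g tissue)/(injected cpm/body weight g), mean ± SD.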

Rattus norvegicus [2] = species on record: Rattus norvegicus; assay: Biodistribution of [18]Fluoro-CGP 12388 (10 minutes post injection) in kidney of male wistar rats; assay type: ADME, organism-based; details: in vivo
Procedure, shortened: (§2)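 Pentobarbital-anesthetized (60 mg/kg ip) male Wistar rats (200 ± 20 g) received iv saline (n = 4) or 500 μg (±)-propranolol (n = 4) <1 min before 2 MBq (30 pmol) tracer in 0.3 mL. They were killed by heart extirpation at 10 or 60 min. Plasma came from blood centrifuged 3 min at 1000g. Tissue counts are expressed as DAR, mean ± SD.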

Rattus norvegicus [3] = species on record: Rattus norvegicus; assay: Biodistribution of [18]Fluoro-CGP 12388 (60 minutes post injection) in lung of male wistar rats; assay type: ADME, organism-based; details: in vivo, 1 h; procedure, shortened: as §2
Rattus norvegicus [4] = species on record: Rattus norvegicus; assay: Biodistribution of [18]Fluoro-CGP 12388 (60 minutes post injection) in plasma of male wistar rats; assay type: ADME, organism-based; details: in vivo, 1 h; procedure, shortened: as §1
Rattus norvegicus [5] = species on record: Rattus norvegicus; assay: Biodistribution of [18]Fluoro-CGP 12388 (60 minutes post injection) in bone of male wistar rats; assay type: ADME, organism-based, Bone element; details: in vivo, 1 h; procedure, shortened: as §2
Rattus norvegicus [6] = species on record: Rattus norvegicus; assay: Biodistribution of [18]Fluoro-CGP 12388 (10 minutes post injection) in red blood cells of male wistar rats; assay type: ADME, organism-based; details: in vivo; procedure, shortened: as §2
[7] = Partition coefficient (logP); assay type: physicochemical; details: octanol/water
Procedure, shortened: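 50-100 μCi of tracer in 0.1 M phosphate buffer pH 7.4 (5 mL) plus n-octanol (5 mL). Shaken vigorously for 30 min at 37 °C, five mixtures. 100 μL of each layer gamma-counted. log P from the octanol/water count ratio, n = 5. A calculated value was also obtained with Pallas 1.2.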

Rattus norvegicus [8] = species on record: Rattus norvegicus; assay: Biodistribution of [18]Fluoro-CGP 12388 (10 minutes post injection) in spleen of male wistar rats; assay type: ADME, organism-based; details: in vivo; procedure, shortened: as §2
Rattus norvegicus [9] = species on record: Rattus norvegicus; assay: Biodistribution of [18]Fluoro-CGP 12388 (10 minutes post injection) in intestine of male wistar rats; assay type: ADME, organism-based; details: in vivo; procedure, shortened: as §2
Rattus norvegicus [10] = species on record: Rattus norvegicus; assay: Biodistribution of [18]Fluoro-CGP 12388 (10 minutes post injection) in cortex of male wistar rats; assay type: ADME, organism-based; details: in vivo; procedure, shortened: as §2
Rattus norvegicus [11] = species on record: Rattus norvegicus; assay: Biodistribution of [18]Fluoro-CGP 12388 (60 minutes post injection) in muscle of male wistar rats; assay type: ADME, organism-based, Muscle tissue; details: in vivo, 1 h; procedure, shortened: as §1
Rattus norvegicus [12] = species on record: Rattus norvegicus; assay: Biodistribution of [18]Fluoro-CGP 12388 (60 minutes post injection) in fat of male wistar rats; assay type: ADME, organism-based, Adipose tissue; details: in vivo, 1 h; procedure, shortened: as §2
Rattus norvegicus [13] = species on record: Rattus norvegicus; assay: Biodistribution of [18]Fluoro-CGP 12388 (60 minutes post injection) in spleen of male wistar rats; assay type: ADME, organism-based; details: in vivo, 1 h; procedure, shortened: as §1
Rattus norvegicus [14] = species on record: Rattus norvegicus; assay: Biodistribution of [18]Fluoro-CGP 12388 (60 minutes post injection) in heart of male wistar rats; assay type: ADME, organism-based; details: in vivo, 1 h; procedure, shortened: as §2
Rattus norvegicus [15] = species on record: Rattus norvegicus; assay: Biodistribution of [18]Fluoro-CGP 12388 (10 minutes post injection) in liver of male wistar rats; assay type: ADME, organism-based; details: in vivo; procedure, shortened: as §2
Rattus norvegicus [16] = species on record: Rattus norvegicus; assay: Biodistribution of {18]Fluoro-CGP 12388 (60 minutes post injection) in liver of male wistar rats; assay type: ADME, organism-based; details: in vivo, 1 h; procedure, shortened: as §1
Rattus norvegicus [17] = species on record: Rattus norvegicus; assay: Biodistribution of [18]Fluoro-CGP 12388 (10 minutes post injection) in bone of male wistar rats; assay type: ADME, organism-based, Bone element; details: in vivo; procedure, shortened: as §2
Rattus norvegicus [18] = species on record: Rattus norvegicus; assay: Biodistribution of [18]Fluoro-CGP 12388 (10 minutes post injection) in heart of male wistar rats; assay type: ADME, organism-based; details: in vivo; procedure, shortened: as §2
Rattus norvegicus [19] = species on record: Rattus norvegicus; assay: Biodistribution of [18]Fluoro-CGP 12388 (60 minutes post injection) in trachea of male wistar rats; assay type: ADME, organism-based; details: in vivo, 1 h; procedure, shortened: as §1
Rattus norvegicus [20] = species on record: Rattus norvegicus; assay: Biodistribution of [18]Fluoro-CGP 12388 (60 minutes post injection) in intestine of male wistar rats; assay type: ADME, organism-based; details: in vivo, 1 h; procedure, shortened: as §2
Rattus norvegicus [21] = species on record: Rattus norvegicus; assay: Biodistribution of [18]Fluoro-CGP 12388 (10 minutes post injection) in cerebellum of male wistar rats; assay type: ADME, organism-based; details: in vivo; procedure, shortened: as §2
Rattus norvegicus [22] = species on record: Rattus norvegicus; assay: Biodistribution of [18]Fluoro-CGP 12388 (10 minutes post injection) in trachea of male wistar rats; assay type: ADME, organism-based; details: in vivo; procedure, shortened: as §2
Rattus norvegicus [23] = species on record: Rattus norvegicus; assay: Biodistribution of [18]Fluoro-CGP 12388 (60 minutes post injection) in cortex of male wistar rats; assay type: ADME, organism-based; details: in vivo, 1 h; procedure, shortened: as §2
Rattus norvegicus [24] = species on record: Rattus norvegicus; assay: Biodistribution of [18]Fluoro-CGP 12388 (60 minutes post injection) in cerebellum of male wistar rats; assay type: ADME, organism-based; details: in vivo, 1 h; procedure, shortened: as §2
Rattus norvegicus [25] = species on record: Rattus norvegicus; assay: Biodistribution of [18]Fluoro-CGP 12388 (10 minutes post injection) in fat of male wistar rats; assay type: ADME, organism-based, Adipose tissue; details: in vivo; procedure, shortened: as §2
Rattus norvegicus [26] = species on record: Rattus norvegicus; assay: Biodistribution of [18]Fluoro-CGP 12388 (10 minutes post injection) in muscle of male wistar rats; assay type: ADME, organism-based, Muscle tissue; details: in vivo; procedure, shortened: as §2
Rattus norvegicus [27] = species on record: Rattus norvegicus; assay: Biodistribution of [18]Fluoro-CGP 12388 (60 minutes post injection) in kidney of male wistar rats; assay type: ADME, organism-based; details: in vivo, 1 h; procedure, shortened: as §2
Rattus norvegicus [28] = species on record: Rattus norvegicus; assay: Biodistribution of [18]Fluoro-CGP 12388 (10 minutes post injection) in lung of male wistar rats; assay type: ADME, organism-based; details: in vivo; procedure, shortened: as §2
Rattus norvegicus [29] = species on record: Rattus norvegicus; assay: Biodistribution of [18]Fluoro-CGP 12388 (10 minutes post injection) in plasma of male wistar rats; assay type: ADME, organism-based; details: in vivo; procedure, shortened: as §2

- DAR (Rattus norvegicus [1]): 0.39
- DAR (Rattus norvegicus [2]): 7.93
- DAR (Rattus norvegicus [3]): 0.59
- DAR (Rattus norvegicus [4]): 0.35
- DAR (Rattus norvegicus [5]): 0.41
- DAR (Rattus norvegicus [6]): 0.57
- logP [7]: 0.44
- DAR (Rattus norvegicus [8]): 1.17
- DAR (Rattus norvegicus [9]): 1.52
- DAR (Rattus norvegicus [10]): 0.13
- DAR (Rattus norvegicus [11]): 0.3
- DAR (Rattus norvegicus [12]): 0.07
- DAR (Rattus norvegicus [13]): 0.41
- DAR (Rattus norvegicus [14]): 0.46
- DAR (Rattus norvegicus [15]): 1.62
- DAR (Rattus norvegicus [16]): 0.64
- DAR (Rattus norvegicus [17]): 0.39
- DAR (Rattus norvegicus [18]): 1.09
- DAR (Rattus norvegicus [19]): 0.37
- DAR (Rattus norvegicus [20]): 0.87
- DAR (Rattus norvegicus [21]): 0.17
- DAR (Rattus norvegicus [22]): 0.7
- DAR (Rattus norvegicus [23]): 0.12
- DAR (Rattus norvegicus [24]): 0.12
- DAR (Rattus norvegicus [25]): 0.53
- DAR (Rattus norvegicus [26]): 0.42
- DAR (Rattus norvegicus [27]): 0.91
- DAR (Rattus norvegicus [28]): 1.37
- DAR (Rattus norvegicus [29]): 0.51
SMILES: CC(C[18F])NC[C@H](O)COc1cccc2[nH]c(O)nc12 (some centres undefined)
